ChEMBL document CHEMBL3227952, “Potential organ- or tumor-imaging agents. 18. Radioiodinated diamines and bisquaternaries” (J Med Chem, 1979)

Experiments:
Conditions in all cases: in vivo
Adrenal [1] = assay: Drug uptake in Sprague-Dawley rat adrenal at 6.3 uCi, iv after 0.5 hrs by liquid scintillation counting; assay type: ADME, organism-based, Adrenal gland
How it was run: (§1)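 Adult male Sprague-Dawley rats (200–420 g) got ¹⁴C-labelled bisquaternary (20.9 µCi/mg) in saline, 0.1 mL, by tail vein under ether anesthesia. Five rats per time point were exsanguinated under ether. Organs were excised, rinsed, blotted and weighed. Duplicate samples underwent liquid scintillation counting, with quench corrected by the external standard-channels ratio. Results are % administered dose/g, mean ± SEM.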

Brain [2] = assay: Drug uptake in Sprague-Dawley rat brain at 6.3 uCi, iv after 0.5 hrs by liquid scintillation counting; assay type: ADME, organism-based; how it was run: as §1
[3] = Drug uptake in Sprague-Dawley rat diaphragm at 6.3 uCi, iv after 0.5 hrs by liquid scintillation counting; assay type: ADME, organism-based; how it was run: as §1
Heart [4] = assay: Drug uptake in Sprague-Dawley rat heart at 6.3 uCi, iv after 0.5 hrs by liquid scintillation counting; assay type: ADME, organism-based; how it was run: as §1
[5] = Drug uptake in Sprague-Dawley rat intervertebral disk at 6.3 uCi, iv after 0.5 hrs by liquid scintillation counting; assay type: ADME, organism-based; how it was run: as §1
Kidney [6] = assay: Drug uptake in Sprague-Dawley rat kidney at 6.3 uCi, iv after 0.5 hrs by liquid scintillation counting; assay type: ADME, organism-based; how it was run: as §1
Liver [7] = assay: Drug uptake in Sprague-Dawley rat liver at 6.3 uCi, iv after 0.5 hrs by liquid scintillation counting; assay type: ADME, organism-based; how it was run: as §1
Lung [8] = assay: Drug uptake in Sprague-Dawley rat lung at 6.3 uCi, iv after 0.5 hrs by liquid scintillation counting; assay type: ADME, organism-based; how it was run: as §1
[9] = Drug uptake in Sprague-Dawley rat meninges at 6.3 uCi, iv after 0.5 hrs by liquid scintillation counting; assay type: ADME, organism-based; how it was run: as §1
Pancreas [10] = assay: Drug uptake in Sprague-Dawley rat pancreas at 6.3 uCi, iv after 0.5 hrs by liquid scintillation counting; assay type: ADME, organism-based; how it was run: as §1
Spleen [11] = assay: Drug uptake in Sprague-Dawley rat spleen at 6.3 uCi, iv after 0.5 hrs by liquid scintillation counting; assay type: ADME, organism-based
How it was run: (§2)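 [¹⁴C]Hexamethonium diiodide in saline (15 mg/5.0 mL), 20.9 μCi/mg, 0.1 mL injected into the tail vein of ether-anesthetized adult male Sprague-Dawley rats (200–420 g). At 0.5 or 2 h rats were exsanguinated under ether and organs excised, rinsed, blotted and weighed. Duplicate samples were counted by liquid scintillation, with quench corrected by external standard-channels ratio. Results are % administered dose/g, mean ± SEM, five rats.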

Testes [12] = assay: Drug uptake in Sprague-Dawley rat testes at 6.3 uCi, iv after 0.5 hrs by liquid scintillation counting; assay type: ADME, organism-based, Testis; how it was run: as §2
Thyroid gland [13] = assay: Drug uptake in Sprague-Dawley rat thyroid at 6.3 uCi, iv after 0.5 hrs by liquid scintillation counting; assay type: ADME, organism-based; how it was run: as §2
[14] = Drug uptake in Sprague-Dawley rat trachea at 6.3 uCi, iv after 0.5 hrs by liquid scintillation counting; assay type: ADME, organism-based; how it was run: as §2
Blood [15] = assay: Drug uptake in Sprague-Dawley rat blood at 6.3 uCi, iv after 0.5 hrs by liquid scintillation counting; assay type: ADME, organism-based; how it was run: as §1
Adrenal [16] = assay: Drug uptake in Sprague-Dawley rat adrenal at 6.3 uCi, iv after 2 hrs by liquid scintillation counting; assay type: ADME, organism-based, Adrenal gland; how it was run: as §1
Brain [17] = assay: Drug uptake in Sprague-Dawley rat brain at 6.3 uCi, iv after 2 hrs by liquid scintillation counting; assay type: ADME, organism-based; how it was run: as §1
[18] = Drug uptake in Sprague-Dawley rat diaphragm at 6.3 uCi, iv after 2 hrs by liquid scintillation counting; assay type: ADME, organism-based; how it was run: as §1
Heart [19] = assay: Drug uptake in Sprague-Dawley rat heart at 6.3 uCi, iv after 2 hrs by liquid scintillation counting; assay type: ADME, organism-based; how it was run: as §1
[20] = Drug uptake in Sprague-Dawley rat intervertebral disk at 6.3 uCi, iv after 2 hrs by liquid scintillation counting; assay type: ADME, organism-based; how it was run: as §1
Kidney [21] = assay: Drug uptake in Sprague-Dawley rat kidney at 6.3 uCi, iv after 2 hrs by liquid scintillation counting; assay type: ADME, organism-based; how it was run: as §1
Liver [22] = assay: Drug uptake in Sprague-Dawley rat liver at 6.3 uCi, iv after 2 hrs by liquid scintillation counting; assay type: ADME, organism-based; how it was run: as §1
Lung [23] = assay: Drug uptake in Sprague-Dawley rat lung at 6.3 uCi, iv after 2 hrs by liquid scintillation counting; assay type: ADME, organism-based; how it was run: as §1
[24] = Drug uptake in Sprague-Dawley rat meninges at 6.3 uCi, iv after 2 hrs by liquid scintillation counting; assay type: ADME, organism-based; how it was run: as §1
Pancreas [25] = assay: Drug uptake in Sprague-Dawley rat pancreas at 6.3 uCi, iv after 2 hrs by liquid scintillation counting; assay type: ADME, organism-based; how it was run: as §1
Spleen [26] = assay: Drug uptake in Sprague-Dawley rat spleen at 6.3 uCi, iv after 2 hrs by liquid scintillation counting; assay type: ADME, organism-based; how it was run: as §2
Testes [27] = assay: Drug uptake in Sprague-Dawley rat testes at 6.3 uCi, iv after 2 hrs by liquid scintillation counting; assay type: ADME, organism-based, Testis; how it was run: as §2
Thyroid gland [28] = assay: Drug uptake in Sprague-Dawley rat thyroid at 6.3 uCi, iv after 2 hrs by liquid scintillation counting; assay type: ADME, organism-based; how it was run: as §2
[29] = Drug uptake in Sprague-Dawley rat trachea at 6.3 uCi, iv after 2 hrs by liquid scintillation counting; assay type: ADME, organism-based; how it was run: as §2
Blood [30] = assay: Drug uptake in Sprague-Dawley rat blood at 6.3 uCi, iv after 2 hrs by liquid scintillation counting; assay type: ADME, organism-based; how it was run: as §1

Compound `C[N+](C)([14CH3])CCCCCC[N+](C)(C)[14CH3].[I-].[I-]` has a Drug uptake (Adrenal [1]) of 0.104 % ID/g, a Drug uptake (Brain [2]) of 0.018 % ID/g and a Drug uptake [3] of 0.094 % ID/g. For the same compound, the Drug uptake (Heart [4]) was 0.145 % ID/g, the Drug uptake [5] was 1.094 % ID/g and the Drug uptake (Kidney [6]) was 2.616 % ID/g. It also gave a Drug uptake (Liver [7]) of 0.112 % ID/g, a Drug uptake (Lung [8]) of 0.377 % ID/g and a Drug uptake [9] of 0.301 % ID/g. It also gave a Drug uptake (Pancreas [10]) of 0.079 % ID/g, a Drug uptake (Spleen [11]) of 0.123 % ID/g and a Drug uptake (Testes [12]) of 0.097 % ID/g. The Drug uptake (Thyroid gland [13]) was 0.206 % ID/g, the Drug uptake [14] was 1.35 % ID/g and the Drug uptake (Blood [15]) was 0.31 % ID/g. The Drug uptake (Adrenal [16]) was 0.043 % ID/g, the Drug uptake (Brain [17]) was 0.018 % ID/g and the Drug uptake [18] was 0.014 % ID/g. For the same compound, the Drug uptake (Heart [19]) was 0.018 % ID/g, the Drug uptake [20] was 0.144 % ID/g and the Drug uptake (Kidney [21]) was 1.384 % ID/g. The Drug uptake (Liver [22]) was 0.049 % ID/g, the Drug uptake (Lung [23]) was 0.137 % ID/g and the Drug uptake [24] was 0.413 % ID/g. The Drug uptake (Pancreas [25]) was 0.016 % ID/g, the Drug uptake (Spleen [26]) was 0.051 % ID/g and the Drug uptake (Testes [27]) was 0.022 % ID/g. The Drug uptake (Thyroid gland [28]) was 0.047 % ID/g, the Drug uptake [29] was 0.127 % ID/g and the Drug uptake (Blood [30]) was 0.02 % ID/g.
